KDM4C inh = inhibitors of human demethylase GASC-1 KDM4C; Q9H3R0; GST-KDM4C 2-372, H3K9me3 peptide, LANCE TR-FRET; inhibition, % at 12.5 µM; 0.15% of 96,000 active;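 active = mean replicate inhibition above about 25%, with at least 55% of replicates also reaching it, limit read from the data, passing the limit was not always enough; inconclusive = only one of those two conditions met; inactive = neither condition met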
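Test system: N-terminal GST-fused human GASC-1 (KDM4C) fragment, residues 2-372; quantity: GASC-1 enzyme at 10 nM final in reaction; dosing: single dose; schedule: 30 min demethylation and 1 h detection at room temperature; signal: LANCE TR-FRET, excitation 340 nm, emissions 618 and 671 nm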
IDH1 R132H inh = inhibitors of human IDH1 R132H; O75874; IDH1 R132H reductase, diaphorase/resazurin fluorescence, 60 min; inhibition, % at 10 µM; 0.18% of 70,000 active; in the data active = inhibition above about 34%; inconclusive = no clear call, values can overlap the other calls; inactive = below about 11%
Target sequence (O75874 whole entry R132H): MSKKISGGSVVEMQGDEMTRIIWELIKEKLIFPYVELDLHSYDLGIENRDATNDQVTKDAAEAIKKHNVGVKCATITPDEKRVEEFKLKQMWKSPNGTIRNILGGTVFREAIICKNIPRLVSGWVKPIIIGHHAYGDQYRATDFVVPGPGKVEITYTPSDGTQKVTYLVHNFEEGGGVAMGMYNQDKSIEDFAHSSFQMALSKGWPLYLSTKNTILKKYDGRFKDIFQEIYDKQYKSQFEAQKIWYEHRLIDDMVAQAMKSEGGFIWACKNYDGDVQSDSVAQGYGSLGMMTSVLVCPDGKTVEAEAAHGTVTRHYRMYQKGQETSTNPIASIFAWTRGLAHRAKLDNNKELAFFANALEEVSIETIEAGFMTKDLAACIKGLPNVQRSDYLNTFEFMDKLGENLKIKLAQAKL
T cruzi growth-1 = T. cruzi proliferation inhibition | 5.9% of 77,000 active | AID 624255 | inhibition, % at 8.34 µM | T. cruzi beta-gal in NIH3T3, GalScreen luminescence, 90 h;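 active = mean inhibition above about 93%, with at least 55% of replicates each passing it, limit read from the data, passing the limit was not always enough; inconclusive = only one of those two conditions holds; inactive = neither condition holds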
T cruzi growth-2 = inhibitors of T. cruzi proliferation | shares compounds with T cruzi growth-1 | T. cruzi beta-gal in NIH3T3, GalScreen luminescence, 90 h | inhibition, % at 8.35 µM | 72% of 5,600 active | AID 651739;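 active = mean replicate inhibition above about 95% and at least 55% of replicates individually reaching it, limit read from the data; inconclusive = only one of the two criteria is met; inactive = neither criterion is met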
T cruzi growth-3 = blocks T. cruzi growth in NIH3T3 host cells; shares compounds with T cruzi growth-1; T. cruzi beta-gal in NIH3T3, GalScreen luminescence, 90 h; inhibition, % at 2.09 µM; 21% of 5,600 active; AID 651740;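 active = mean inhibition above about 95%, with at least 55% of replicates also reaching it, limit read from the data; inconclusive = meets just one of the two conditions; inactive = meets neither condition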
NIH3T3 tox = NIH/3T3 (mouse) viability loss; shares compounds with T cruzi growth-1; NIH/3T3 viability, CellTiter-Glo ATP luminescence, 90 h; cytotoxicity (signal decrease), % at 8.35 µM; 14% of 5,600 active; AID 651742;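 active = mean signal decrease across replicates above about 35% based on untreated-well scatter, with enough replicates individually passing, limit read from the data; inconclusive = no rule stated though some were filed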
NIH3T3 tox 2 = cytotoxicity in mouse NIH/3T3 fibroblasts | shares compounds with T cruzi growth-1 | NIH/3T3 viability, CellTiter-Glo ATP luminescence, 90 h | inhibition, % at 24.9 µM | 56% of 5,600 active;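 active = mean loss of cell viability signal at or above a set limit, and enough replicates individually reaching it; inconclusive = meets only the mean limit or only the replicate share; inactive = meets neither condition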
Numbers stand for hits. Only a selection was taken, and hits are over-represented in it overall.

How did COc1ccc(S(=O)(=O)N(C)C[C@@H]2Oc3cc(-c4ccccc4OC)ccc3S(=O)(=O)N([C@H](C)CO)C[C@H]2C)cc1 do in these assays?
KDM4C inh: inactive; IDH1 R132H inh: inactive; T cruzi growth-1: 127; T cruzi growth-2: 102; T cruzi growth-3: inactive; NIH3T3 tox: inactive; NIH3T3 tox 2: 58

How did C[C@H]1CCCCO[C@@H](CN(C)C(=O)Nc2ccc3c(c2)OCO3)[C@@H](C)CN([C@@H](C)CO)C(=O)c2cc(NC(=O)Nc3ccccc3)ccc2O1 do in these assays?
KDM4C inh: inactive; T cruzi growth-1: 117.2; T cruzi growth-2: 111.0; T cruzi growth-3: inactive; NIH3T3 tox: inactive; NIH3T3 tox 2: inactive

What do the screens show for `Cc1ccc(C(=O)C2C(=O)C(=O)N(Cc3ccco3)C2c2ccc(F)cc2)o1` (centres undefined)?
IDH1 R132H inh: inactive

What do the screens show for `c1ccc2[nH]c(CCn3c4c(c5ccccc53)CCCC4)nc2c1`?
IDH1 R132H inh: inactive

What do the screens show for `C[C@H](CO)N1C[C@H](C)[C@H](CN(C)S(=O)(=O)c2ccc(F)cc2)OCCCC[C@H](C)Oc2ccc(NC(=O)Nc3ccc(F)cc3)cc2C1=O`?
KDM4C inh: inactive; IDH1 R132H inh: inactive; T cruzi growth-1: 103; T cruzi growth-2: 103; T cruzi growth-3: inactive; NIH3T3 tox: inactive; NIH3T3 tox 2: 45

What do the screens show for `CN1c2ccc(Br)cc2[C@H]2[C@H](CCN2S(=O)(=O)c2cccc(F)c2)[C@H]1CO`?
KDM4C inh: inactive; T cruzi growth-1: inconclusive; T cruzi growth-2: 97.1; T cruzi growth-3: inactive; NIH3T3 tox: inactive; NIH3T3 tox 2: inactive

How did COc1ccccc1-c1ccc([C@H]2[C@@H](CO)N(C(=O)C3CC3)C23CN(C(C)=O)C3)cc1 do in these assays?
KDM4C inh: inactive

What do the screens show for `CCCC#Cc1ccc2c(c1)O[C@H](CN(C)Cc1ccccn1)[C@@H](C)CN([C@@H](C)CO)S2(=O)=O`?
KDM4C inh: inactive; IDH1 R132H inh: inactive; T cruzi growth-1: inconclusive; T cruzi growth-2: 99; T cruzi growth-3: inconclusive; NIH3T3 tox: inactive; NIH3T3 tox 2: 103

Results for CCCC#Cc1ccc([C@@H]2[C@@H](CO)N3CCCCN(S(=O)(=O)Cc4ccccc4)C[C@@H]23)cc1 ?
KDM4C inh: inactive; T cruzi growth-1: inactive

What do the screens show for `C[C@H]1CN([C@@H](C)CO)C(=O)Cc2cc(NS(=O)(=O)c3ccc(Cl)cc3)ccc2O[C@H]1CN(C)C`?
KDM4C inh: inactive; IDH1 R132H inh: inactive

How did COc1cccc(-c2ccc3c(c2)O[C@@H](CN(C)C(=O)C2CC2)[C@@H](C)CN([C@@H](C)CO)S3(=O)=O)c1 do in these assays?
KDM4C inh: inactive; T cruzi growth-1: 104.8; T cruzi growth-2: inactive; T cruzi growth-3: inactive; NIH3T3 tox: inactive; NIH3T3 tox 2: 45.0

How did C[C@H]1CCCCO[C@@H](CN(C)Cc2ccc(C(=O)O)cc2)[C@@H](C)CN([C@@H](C)CO)C(=O)c2cc(NC(=O)Nc3cccc4ccccc34)ccc2O1 do in these assays?
KDM4C inh: inactive; IDH1 R132H inh: inactive; T cruzi growth-1: inactive

How did Cc1cc2nc(-c3ccc(Cl)c(NC(=O)COc4ccccc4)c3)oc2cc1C do in these assays?
IDH1 R132H inh: inactive

What do the screens show for `CN1c2ccc(C#Cc3cccnc3)cc2[C@@H]2[C@@H](CCN2C(=O)c2cccc(F)c2)[C@@H]1CO`?
KDM4C inh: inactive; T cruzi growth-1: 108.6; T cruzi growth-2: 106.9; T cruzi growth-3: inactive; NIH3T3 tox: inactive; NIH3T3 tox 2: 30.7

What do the screens show for `C=C1C2=C(C(=O)N1OC)[C@H](O)[C@](C)(O)[C@H](CCCCC)O2`?
IDH1 R132H inh: inactive

What do the screens show for `CC(Sc1nc(N)cc(N)n1)C(=O)Nc1ccc(Cl)cc1` (centres undefined)?
IDH1 R132H inh: inactive

Screens as filed in PubChem.
